Assay results from publication PMC7355085 (ACS chemical neuroscience, 2016).
Where two headings read alike, the source gives them in different places.

Columns and labels:
[1] = target: T1, GSK3β (Homo sapiens, UniProt P49841); format: biochemical
[2] = target: CDK5/p25 (Homo sapiens, UniProt Q00535); assay: ADP-Glo kinase luminescent assay, CDK5/p25 inhibition; format: biochemical
[3] = test system: other 18 kinases; assay: Kinase selectivity panel; format: biochemical; conditions: 224 μM; p > 0.05
[4] = target: CK2 (Homo sapiens, UniProt P68400); assay: Kinase selectivity panel; format: biochemical; conditions: read-out: Inhibition against CK2
Chain of CK2 (P68400 whole entry): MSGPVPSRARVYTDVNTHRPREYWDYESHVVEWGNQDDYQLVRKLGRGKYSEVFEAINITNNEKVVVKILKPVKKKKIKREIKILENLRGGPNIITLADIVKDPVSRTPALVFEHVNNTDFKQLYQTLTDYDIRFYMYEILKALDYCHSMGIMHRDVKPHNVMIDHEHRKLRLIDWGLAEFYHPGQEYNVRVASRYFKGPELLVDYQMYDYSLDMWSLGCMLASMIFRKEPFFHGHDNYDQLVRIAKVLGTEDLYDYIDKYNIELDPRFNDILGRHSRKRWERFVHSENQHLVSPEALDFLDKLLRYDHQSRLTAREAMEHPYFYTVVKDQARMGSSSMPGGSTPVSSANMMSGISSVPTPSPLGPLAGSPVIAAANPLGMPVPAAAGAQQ

[5] = target: PKC (Homo sapiens, UniProt P17252); assay: Kinase selectivity panel; format: biochemical; conditions: read-out: Inhibition against PKC
[6] = target: T1, GSK3β; assay: GSK3β enzyme kinetics; format: biochemical; conditions: noncompetitive inhibition with respect to ATP, GS2 constant at 17 μM, varying ATP
In short: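 Substrate GS2 held at 17 μM while ATP and test compound concentrations were varied. Vehicle was 5% DMSO. Quadruplicates from each of two independent experiments; means ± SEM.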

[7] = test system: SH-SY5Y cells; assay: Cell viability / cytotoxicity assessment in SH-SY5Y cells; format: cell-based, human
[8] = test system: SH-SY5Y cells; assay: Morphological changes of SH-SY5Y cells; format: cell-based, human
In short: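 SH-SY5Y cultures (37 °C, humidified, 5% CO2) were examined by microscopy after 72 h. Conditions were 0.2% DMSO vehicle control, 10 μM Aβ42 alone, or test compound pretreatment followed by 10 μM Aβ42. Read-out was differentiation state and neurite extension or retraction.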

[9] = test system: SH-SY5Y cells; assay: Neuroprotection against Aβ42-induced cytotoxicity, cell viability assay; format: cell-based, human; conditions: 1 112 μM; combinations with LiCl 10 mM or TDZD-8 10 μM; 10 μM Aβ42, 72 h
[10] = test system: SH-SY5Y cells; assay: Aβ42-induced tau phosphorylation in SH-SY5Y cells; format: cell-based, human
In short: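 SH-SY5Y cells were seeded at 3 × 10^5 cells/mL in DMEM/F12 with 1% FBS. […] Lysates in pyrophosphate buffer pH 7.4, 10 μg/lane, 10% SDS-PAGE, PVDF; primary antibodies 2 h at room temperature; β-actin loading control.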

[11] = target: AKT1 (Homo sapiens, UniProt P31749); assay: Kinase selectivity panel; format: biochemical; conditions: read-out: Inhibition against AKT1
Chain of AKT1 (P31749 whole entry): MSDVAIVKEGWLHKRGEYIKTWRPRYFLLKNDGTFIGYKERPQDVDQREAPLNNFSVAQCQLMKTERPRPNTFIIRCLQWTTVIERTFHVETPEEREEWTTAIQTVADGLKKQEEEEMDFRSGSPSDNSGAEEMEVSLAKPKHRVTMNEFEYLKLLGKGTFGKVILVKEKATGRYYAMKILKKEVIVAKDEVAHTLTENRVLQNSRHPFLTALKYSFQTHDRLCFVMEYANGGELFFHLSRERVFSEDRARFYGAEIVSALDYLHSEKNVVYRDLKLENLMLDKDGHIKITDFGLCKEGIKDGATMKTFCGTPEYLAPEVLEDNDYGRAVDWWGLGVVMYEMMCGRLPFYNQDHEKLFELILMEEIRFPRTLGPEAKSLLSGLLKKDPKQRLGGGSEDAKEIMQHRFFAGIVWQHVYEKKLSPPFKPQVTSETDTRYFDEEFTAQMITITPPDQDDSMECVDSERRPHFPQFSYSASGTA

[12] = target: T1, GSK3β; assay: Promiscuous aggregation assay: GSK3β inhibition with Triton X-100; format: biochemical

T1 sequence (P49841 whole entry): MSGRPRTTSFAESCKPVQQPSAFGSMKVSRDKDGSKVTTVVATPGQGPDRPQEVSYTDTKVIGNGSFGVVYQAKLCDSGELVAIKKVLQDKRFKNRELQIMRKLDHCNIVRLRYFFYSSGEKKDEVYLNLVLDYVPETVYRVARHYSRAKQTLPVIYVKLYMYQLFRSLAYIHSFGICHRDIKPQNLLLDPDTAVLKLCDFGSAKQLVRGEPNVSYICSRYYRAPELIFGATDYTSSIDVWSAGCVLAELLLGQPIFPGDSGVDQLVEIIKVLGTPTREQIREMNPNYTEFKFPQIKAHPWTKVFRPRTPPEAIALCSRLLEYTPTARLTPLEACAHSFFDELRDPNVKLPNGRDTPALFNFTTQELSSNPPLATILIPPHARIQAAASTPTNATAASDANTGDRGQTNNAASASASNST
Chain of CDK5/p25 (Q00535 whole entry): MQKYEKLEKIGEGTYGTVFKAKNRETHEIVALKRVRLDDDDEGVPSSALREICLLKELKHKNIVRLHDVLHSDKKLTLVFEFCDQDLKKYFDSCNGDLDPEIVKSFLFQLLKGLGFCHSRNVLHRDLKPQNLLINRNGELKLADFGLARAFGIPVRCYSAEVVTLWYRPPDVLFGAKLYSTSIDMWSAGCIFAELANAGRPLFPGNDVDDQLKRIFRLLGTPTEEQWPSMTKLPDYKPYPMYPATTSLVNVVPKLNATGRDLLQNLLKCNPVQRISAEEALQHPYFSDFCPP
Chain of CDK5/p25 (Q15078 99-307 partner limits assumed): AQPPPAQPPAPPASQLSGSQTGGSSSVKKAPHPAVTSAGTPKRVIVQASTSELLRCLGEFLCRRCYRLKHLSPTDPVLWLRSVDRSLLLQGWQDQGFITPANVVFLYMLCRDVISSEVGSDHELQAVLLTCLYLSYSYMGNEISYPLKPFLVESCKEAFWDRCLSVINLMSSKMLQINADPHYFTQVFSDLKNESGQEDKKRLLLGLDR

## 3’-methoxymaysin [Compound 2]
[1]; read-out: IC50, GSK3β inhibition, 25 μM ATP, 1 h, room temperature
  IC50: 288 µM
[2]; read-out: IC50, CDK5/p25
  IC50: > 15000 µM

## O=c1cc(-c2ccc(O)c(O)c2)oc2cc(O)c([C@@H]3O[C@H](CO)[C@@H](O)[C@H](O)[C@H]3O)c(O)c12 [Compound 1, isoorientin]
[3]
  Inhibition of other 18 kinases of the panel: did not significantly inhibit
[4]
  inhibition at 224 µM: ~30%
[5]
  inhibition at 224 µM: ~30%
[6]
  Ki: 210 ± 22 µM
[1]; 224 μM, compared to control (100% kinase activity), p < 0.0001
  Decrease of GSK3β kinase activity: 52.4%
[7]; 72 h
  Dose up to which no cytotoxicity to SH-SY5Y cells was noted: > 896 µM
[7]; 72 h, without Aβ42
  Effect on cell proliferation: slightly stimulated cell proliferation
[8]; pretreatment of 28 μM 1 followed by 10 μM Aβ42, 72 h
  Cell morphology: Partial differentiated cells with extended neurites
[8]; pretreatment of 448 μM 1 followed by 10 μM Aβ42, 72 h
  Cell morphology: Protected differentiated cells with extended axons and dendrites
[9]
  Neuroprotection against cell viability loss, single concentration: neuroprotection against cell viability loss
[10]; co-incubation of 1 with 10 μM Aβ42, 72 h, compared to untreated cells, p > 0.05
  Levels of GSK3β pS9 and total GSK3β: No significant change
[11]
  inhibition at 224 µM: ~30%
[12]
  IC50: 192 µM
[2]
  IC50: > 15000 µM

## O=c1cc(-c2ccc(O)c(O)c2)oc2cc(O)cc(O)c12 [luteolin]
[12]; IC50, GSK3β, with 0.01% Triton, with 0.01% Triton X-100
  IC50: 32 µM
[12]; IC50, GSK3β, without Triton, before addition of Triton X-100
  IC50: 2 µM

## β-Amyloid fragment peptide 1–42 [Aβ42]
[7]; 10 μM Aβ42
  Inhibition of cell growth: about 50%
[8]; 10 μM Aβ42 treatment, 72 h
  Cell morphology: Impaired and nondifferentiated cells with retracted neurites
[10]; 10 μM Aβ42, 72 h
  Increase of tau phosphorylation at pS199/pS202 relative to untreated cells: approximately 3.5 fold
  Increase of tau phosphorylation at pS396 relative to untreated cells: ~2.3 fold
